Screening results deposited in PubChem BioAssay by several laboratories.
The list is not random: actives were taken first. Their share in the collection is about 2.9%.
ADAM17 inh: inhibits human ADAM17. P78536. inhibition, % at 6.95 µM. 0.83% of 370,000 active. recombinant ADAM17, EDANS/DABCYL FRET peptide cleavage;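 active = inhibition above the mean of compounds lying between control limits plus 3 SD, set per campaign, cut at about 8.5% in these data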
Arrestin-AP2 inh: blocks beta-arrestin peptide binding to AP2 adaptin | FITC-arrestin peptide / GST-AP2 beads, flow cytometry; AP2 beta2 appendage carries R879A mutation | inhibition, % at 10 µM | 0.31% of 340,000 active;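 active = inhibition above a set limit, near 3 SD of compounds lacking own fluorescence, cut at about 54% in these data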
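Measured by: flow cytometry, FL1 (488/535 nm); Material: AP2 appendage R879A on GSH beads; Evaluation: percent response; Timing: pre-incubation 12 min, peptide binding 1 h, room temperature; Also added: 50 nM FITC-arrestin peptide; Medium: PBS with 0.05% Tween 20 and 0.1% BSA.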
ADAM10 inh: inhibits human ADAM10. O14672. recombinant ADAM10, EDANS/DABCYL FRET peptide cleavage, 3 h. inhibition, % at 7 µM. 0.62% of 370,000 active;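 active = inhibition above a per-campaign cutoff equal to the mean of compounds falling between control-based bounds plus 3 SD, cut at about 20% in these data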
NRP1-CendR mod: alters CendR peptide binding to human NRP-1. inhibition, % at 25 µM. 0.85% of 360,000 active. FAM-RPARPAR peptide binding to NRP-1, fluorescence polarization;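 active = inhibition or corrected inhibition above about 18%, plus a signal ratio from 0.5 to 1.5, limit read from the data, passing the limit was not always enough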
Target sequence (O14786 whole entry, looked up): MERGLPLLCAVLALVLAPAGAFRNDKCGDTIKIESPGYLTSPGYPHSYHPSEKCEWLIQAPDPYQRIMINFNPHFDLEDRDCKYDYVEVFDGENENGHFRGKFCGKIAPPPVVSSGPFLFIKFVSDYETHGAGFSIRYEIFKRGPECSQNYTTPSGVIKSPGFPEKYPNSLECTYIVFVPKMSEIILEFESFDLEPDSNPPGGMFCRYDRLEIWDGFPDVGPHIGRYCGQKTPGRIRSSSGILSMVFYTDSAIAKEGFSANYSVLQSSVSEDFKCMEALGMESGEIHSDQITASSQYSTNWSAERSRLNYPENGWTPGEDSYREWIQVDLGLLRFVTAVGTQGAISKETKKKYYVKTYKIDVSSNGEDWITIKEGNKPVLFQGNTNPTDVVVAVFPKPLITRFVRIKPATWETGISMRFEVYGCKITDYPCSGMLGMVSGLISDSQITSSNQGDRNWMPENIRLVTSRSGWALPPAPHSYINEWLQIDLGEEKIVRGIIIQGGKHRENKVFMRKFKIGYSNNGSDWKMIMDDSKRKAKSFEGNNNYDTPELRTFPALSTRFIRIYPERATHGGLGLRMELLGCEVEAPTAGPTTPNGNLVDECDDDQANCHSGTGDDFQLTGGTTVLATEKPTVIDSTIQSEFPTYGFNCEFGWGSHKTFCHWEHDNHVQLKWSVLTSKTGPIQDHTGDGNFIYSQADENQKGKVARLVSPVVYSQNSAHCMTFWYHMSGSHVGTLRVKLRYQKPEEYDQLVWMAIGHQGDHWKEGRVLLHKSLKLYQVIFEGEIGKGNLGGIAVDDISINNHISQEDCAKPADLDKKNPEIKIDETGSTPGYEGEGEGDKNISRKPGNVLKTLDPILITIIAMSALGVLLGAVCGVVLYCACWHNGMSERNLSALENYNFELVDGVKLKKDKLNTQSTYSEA
FAS TE block: FAS thioesterase (human) inhibition; inhibition, % at 15 µM; AID 602261; 0.67% of 360,000 active; P49327; recombinant FAS-TE, OMFH fluorogenic substrate, fluorescence endpoint;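 active = compounds whose normalised, plate-corrected inhibition of enzyme fluorescence in the single-dose primary screen is 50% or more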
CaV13 ICDI inh: Primary screen for inhibitors of IQ motif and Ca2+-dependent inactivation inhibitor domain binding in CACNA1D, Förster resonance energy transfer in living cells, … | HEK cells, CFP/YFP FRET ICDI-IQ, plate reader, 10 min; percent FRET-ratio fall versus neutral wells | inhibition, % at 12.3 µM | 0.098% of 340,000 active;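 active = mean replicate inhibition of at least 30% and at least 1% of replicates passing that level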
ADAM10 confirm: confirmation of inhibitors of human ADAM10 | 1% of 2,100 active | shares compounds with ADAM10 inh | inhibition, % at 6.95 µM | AID 743208 | ADAM10 QFRET peptide cleavage, EDANS fluorescence;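 active = inhibition above about 20% chosen separately for each screening run, limit read from the data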
ADAM17 counter: counter-screen for ADAM10 exosite inhibitors: inhibitors of human ADAM17; 0.5% of 2,100 active; AID 743214; ADAM17 QFRET peptide cleavage, EDANS fluorescence; shares compounds with ADAM10 inh; inhibition, % at 6.95 µM;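 active = mean triplicate inhibition above the solvent-only control wells' mean plus 3 SD, cut at about 12% in these data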
ADAM10 counter: inhibits human ADAM10 in ADAM17 exosite counter-screen | shares compounds with ADAM17 inh | recombinant ADAM10, EDANS/DABCYL FRET peptide cleavage, 3 h | inhibition, % at 6.95 µM | 47% of 2,900 active | AID 743256;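 active = mean inhibition over the triplicate runs exceeds the activity threshold set in the earlier primary screen, cut at about 20% in these data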
ADAM17 confirm: confirmation of inhibitors of human ADAM17; shares compounds with ADAM17 inh; recombinant ADAM17, EDANS/DABCYL QFRET peptide cleavage; inhibition, % at 6.95 µM; 65% of 2,900 active; AID 743257;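 active = mean inhibition across replicates above the hit cutoff set in the primary screen, cut at about 8.5% in these data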
Large screens that a line does not name were inactive (follow-up assays come after a bar, where shown).

CN(CC#CC1=CCCCC1)/C(N)=N/C(=O)OCc1ccccc1	none (no result: Arrestin-AP2 inh, NRP1-CendR mod, FAS TE block, CaV13 ICDI inh)
CCCC(=O)N1CC2(C)CN(C(=O)CCC)CC(CCC)(C1)C2=O	ADAM17 inh 12 (no result: CaV13 ICDI inh) | ADAM10 counter inactive | ADAM17 confirm inactive
CCN(CC)S(=O)(=O)c1ccc(C)c(NC(=S)NNC(=O)C2CC2)c1	ADAM17 inh 9.7, ADAM10 inh 23.6 | ADAM10 confirm inactive | ADAM17 counter inactive | ADAM10 counter inactive | ADAM17 confirm inactive
CCOC(=O)[C@H]1[C@H]2COc3ccc(Br)cc3[C@@H]2N2C(=O)c3cc(Br)ccc3NC(=O)[C@@]12C	ADAM17 inh 11.2, ADAM10 inh 20.3 | ADAM10 confirm inactive | ADAM17 counter inactive | ADAM10 counter inactive | ADAM17 confirm 10.6
O=C(Cc1ccccc1)NC1CCN(C(=O)c2ccc([N+](=O)[O-])cc2)CC1	none
O=C(Nc1nnc(-c2cccnc2)s1)c1cnc2ccccc2c1	none (no result: Arrestin-AP2 inh, NRP1-CendR mod, FAS TE block, CaV13 ICDI inh)
O=C(NC(c1ccccc1)c1c(O)ccc2ccccc12)c1ccccc1Cl (centres undefined)	ADAM17 inh 10, ADAM10 inh 21 | ADAM10 confirm inactive | ADAM17 counter inactive | ADAM10 counter inactive | ADAM17 confirm 8.7
CCC1(c2ccccc2)NC(=O)N(CC(=O)Nc2ccc(S(=O)(=O)N3CC(C)CC(C)C3)cc2)C1=O (centres undefined)	ADAM17 inh 10.3, ADAM10 inh 21.1 | ADAM10 confirm inactive | ADAM17 counter inactive | ADAM10 counter 48.5 | ADAM17 confirm 23.7
COc1ccc(NC(=O)Cn2nnc(-c3ccccc3)c2COc2ccc3ccccc3c2)cn1	ADAM17 inh 12, ADAM10 inh 20 (no result: Arrestin-AP2 inh) | ADAM10 confirm inactive | ADAM17 counter inactive | ADAM10 counter 31 | ADAM17 confirm 17
COc1ccccc1C1CC(c2ccc(Br)cc2)=NN1C(=O)c1cccnc1 (centres undefined)	ADAM17 inh 9.7 | ADAM10 counter inactive | ADAM17 confirm inactive
Fc1ccc(C2Nc3cccc4cccc(c34)N2)cc1	none
Cc1nc2ccc(S(=O)(=O)NCC(=O)N(C)Cc3ccccc3F)cc2s1	none (no result: Arrestin-AP2 inh, NRP1-CendR mod, FAS TE block, CaV13 ICDI inh)
CCOC(=O)Cn1cc(CN2C(C(=O)OC)CN(CCO)CCS2(=O)=O)nn1 (centres undefined)	none (no result: Arrestin-AP2 inh, NRP1-CendR mod, FAS TE block, CaV13 ICDI inh)
CC(C)CCNC(=O)NC(=O)CSc1nnc(COc2ccccc2Cl)o1	ADAM17 inh 9.8, ADAM10 inh 22.9 | ADAM10 confirm inactive | ADAM17 counter inactive | ADAM10 counter inactive | ADAM17 confirm inactive
S=C(Nc1ccccc1I)OC1CCC12CCC(c1ccccc1)CC2 (centres undefined)	none (no result: Arrestin-AP2 inh, NRP1-CendR mod, FAS TE block, CaV13 ICDI inh)
CCCCC(=O)NC(c1ccc([N+](=O)[O-])cc1)c1c(O)ccc2ccccc12 (centres undefined)	ADAM17 inh 11, ADAM10 inh 28 | ADAM10 confirm inactive | ADAM17 counter inactive | ADAM10 counter 36 | ADAM17 confirm 19
